Legend:
Format in all cases: functional
COLO 205 = experiment: Antitumor activity against human COLO 205 cells in xenograft model assessed as difference between median time to endpoint time of treated versus control group at 125 mg/kg
BT-474 = experiment: Anticancer activity against human BT-474 cells assessed as cell growth inhibition measured after 72 hrs by DAPI staining based analysis
In short: (§1)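 Cells were seeded, and DNA content at 24 h after seeding (T0) was read by imaging of fixed, DAPI-stained cells. Cells were then exposed to a range of drug concentrations for a further 72 h (T72) and DNA content was read again. T72 values were normalized to T0, and GI50 was taken from curve fits as the concentration giving 50% growth inhibition relative to T0 and Ymax.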

COLO-320-HSR = experiment: Anticancer activity against human COLO 320HSR cells assessed as cell doubling measured for 72 hrs by DAPI staining based analysis
786-0 = experiment: Anticancer activity against human 786-0 cells assessed as cell growth inhibition measured after 72 hrs by DAPI staining based analysis
In short: (§2)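 Cells were seeded and, after 24 h, DNA content was read as T0. Cells were then exposed to varying drug concentrations for a further 72 h (T72). Fixed cells were DAPI-stained and DNA content measured by automated imaging. T72 values were normalized to T0. GI50 is the concentration giving 50% growth inhibition between T0 and Ymax, obtained by curve fitting.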

SCaBER = experiment: Anticancer activity against human SCaBER cells assessed as cell doubling measured for 72 hrs by DAPI staining based analysis
Y79 = experiment: Anticancer activity against human Y79 cells assessed as cell growth inhibition measured after 72 hrs by DAPI staining based analysis
CAL-27 = experiment: Anticancer activity against human CAL-27 cells assessed as cell growth inhibition measured after 72 hrs by DAPI staining based analysis; in short: as §1
MDA-MB-435 = experiment: Anticancer activity against human MDA-MB-435 cells assessed as cell growth inhibition measured after 72 hrs by DAPI staining based analysis
SNU-16 = experiment: Anticancer activity against human SNU-16 cells assessed as cell growth inhibition measured after 72 hrs by DAPI staining based analysis
[1] = Anticancer activity against human UM-SCC-12 cells assessed as cell growth inhibition measured after 72 hrs by DAPI staining based analysis
NCI-H157 = experiment: Anticancer activity against human NCI-H157 cells assessed as cell doubling measured for 72 hrs by DAPI staining based analysis
H4 = experiment: Anticancer activity against human H4 cells assessed as cell growth inhibition measured after 72 hrs by DAPI staining based analysis
In short: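 Cells seeded, DAPI-stained DNA content of fixed cells read by imaging 24 h after seeding (T0), and again after a further 72 h exposure to a range of drug concentrations (T72). T72 values were normalized to T0. Curve fits gave the concentration producing 50% growth inhibition relative to T0 and Ymax (GI50).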

SK-UT-1 = experiment: Anticancer activity against human SK-UT-1 cells assessed as cell growth inhibition measured after 72 hrs by DAPI staining based analysis
639-V = experiment: Anticancer activity against human 639-V cells assessed as cell doubling measured for 72 hrs by DAPI staining based analysis
HT-1376 = experiment: Anticancer activity against human HT-1376 cells assessed as cell doubling measured for 72 hrs by DAPI staining based analysis
HepG2 = experiment: Anticancer activity against human HepG2 cells assessed as cell growth inhibition measured after 72 hrs by DAPI staining based analysis
Raji = experiment: Anticancer activity against human Raji cells assessed as cell growth inhibition measured after 72 hrs by DAPI staining based analysis
SW48 = experiment: Anticancer activity against human SW48 cells assessed as cell doubling measured for 72 hrs by DAPI staining based analysis
SK-NEP-1 = experiment: Anticancer activity against human SK-NEP-1 cells assessed as cell doubling measured for 72 hrs by DAPI staining based analysis
PC-3 = experiment: Anticancer activity against human PC-3 cells assessed as cell doubling measured for 72 hrs by DAPI staining based analysis
Detroit 562 = experiment: Anticancer activity against human Detroit 562 cells assessed as cell doubling measured for 72 hrs by DAPI staining based analysis
OVCAR-4 = experiment: Anticancer activity against human OVCAR-4 cells assessed as cell doubling measured for 72 hrs by DAPI staining based analysis
THP-1 = experiment: Anticancer activity against human THP-1 cells assessed as cell doubling measured for 72 hrs by DAPI staining based analysis
SNB-75 = experiment: Anticancer activity against human SNB-75 cells assessed as cell growth inhibition measured after 72 hrs by DAPI staining based analysis
HOS = experiment: Anticancer activity against human HOS cells assessed as cell growth inhibition measured after 72 hrs by DAPI staining based analysis
A-431 = experiment: Anticancer activity against human A-431 cells assessed as cell doubling measured for 72 hrs by DAPI staining based analysis
HMCB cell line = experiment: Anticancer activity against human HMCB cells assessed as cell growth inhibition measured after 72 hrs by DAPI staining based analysis
647-V = experiment: Anticancer activity against human 647-V cells assessed as cell growth inhibition measured after 72 hrs by DAPI staining based analysis; in short: as §2
NCI/ADR-RES = experiment: Anticancer activity against human NCI/ADR-RES cells assessed as cell growth inhibition measured after 72 hrs by DAPI staining based analysis
BHT-101 = experiment: Anticancer activity against human BHT-101 cells assessed as cell doubling measured for 72 hrs by DAPI staining based analysis
SW1088 = experiment: Anticancer activity against human SW1088 cells assessed as cell growth inhibition measured after 72 hrs by DAPI staining based analysis
SN12C [2] = experiment: Anticancer activity against human SN12C cells assessed as cell doubling measured for 72 hrs by DAPI staining based analysis
HCT-15 = experiment: Anticancer activity against human HCT-15 cells assessed as cell doubling measured for 72 hrs by DAPI staining based analysis
SNU-387 = experiment: Anticancer activity against human SNU-387 cells assessed as cell doubling measured for 72 hrs by DAPI staining based analysis
HuT78 = experiment: Anticancer activity against human HuT78 cells assessed as cell doubling measured for 72 hrs by DAPI staining based analysis
SW948 = experiment: Anticancer activity against human SW948 cells assessed as cell growth inhibition measured after 72 hrs by DAPI staining based analysis
MIA PaCa-2 = experiment: Anticancer activity against human MIA PaCa-2 cells assessed as cell doubling measured for 72 hrs by DAPI staining based analysis
MV4-11 = experiment: Anticancer activity against human MV4-11 cells assessed as cell doubling measured for 72 hrs by DAPI staining based analysis
NCI-H358 = experiment: Anticancer activity against human NCI-H358 cells assessed as cell growth inhibition measured after 72 hrs by DAPI staining based analysis
HCC70 = experiment: Anticancer activity against human HCC70 cells assessed as cell doubling measured for 72 hrs by DAPI staining based analysis
SN12C [3] = experiment: Anticancer activity against human SN12C cells assessed as cell growth inhibition measured after 72 hrs by DAPI staining based analysis

## CC(C)Oc1ccc(C(=O)N[C@H](CNC(=O)CN(C)C)Cc2ccc(-c3cn4cccc([C@H](C)O)c4n3)cc2)cc1Cl [GSK-923295A]
COLO 205
  Time: >74 days
BT-474
  GI50: 110 nM
COLO-320-HSR
  Activity: 3.25
786-0
  GI50: 45 nM
SCaBER
  Activity: 2.86
Y79
  GI50: 70 nM
CAL-27
  GI50: 47 nM
MDA-MB-435
  GI50: 30 nM
SNU-16
  GI50: 18 nM
[1]
  GI50: 33 nM
NCI-H157
  Activity: 2.6
H4
  GI50: 31 nM
SK-UT-1
  GI50: 23 nM
639-V
  Activity: 3.86
HT-1376
  Activity: 1.74
HepG2
  GI50: 31 nM
Raji
  GI50: 41 nM
SW48
  Activity: 2.44
SK-NEP-1
  Activity: 1.74
PC-3
  Activity: 3.07
Detroit 562
  Activity: 2.52
OVCAR-4
  Activity: 2.94
THP-1
  Activity: 1.38
SNB-75
  GI50: 26 nM
HOS
  GI50: 27 nM
A-431
  Activity: 2.95
HMCB cell line
  GI50: 25 nM
647-V
  GI50: 72 nM
NCI/ADR-RES
  GI50: 3960 nM
BHT-101
  Activity: 2.09
SW1088
  GI50: 32 nM
SN12C [2]
  Activity: 2.47
HCT-15
  Activity: 4.01
SNU-387
  Activity: 1.21
HuT78
  Activity: 2.89
SW948
  GI50: 98 nM
MIA PaCa-2
  Activity: 3.72
MV4-11
  Activity: 1.79
NCI-H358
  GI50: 18 nM
HCC70
  Activity: 1.35
SN12C [3]
  GI50: 29 nM
